The source made the active and inactive calls. The calls are words filed in the database; no cut-off is given here.
Experiments:
[1] = molecular target: Human immunodeficiency virus type 1 reverse transcriptase (Human immunodeficiency virus 1) (UniProt Q72547); experiment: Inhibition of wild type HIV1 recombinant reverse transcriptase p66/p51 heterodimer at 10 to 100 uM after 10 mins by gel-based radiolabeled primer extension assay
How it was run: (§1)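 Purified p66/p51 HIV-1 RT (10 nM) was added to start reactions containing 50 nM of a 40 nt DNA template annealed to a 5′ end-labeled 22 nt DNA primer. The mix held 200 μM dNTPs, 10 mM Tris-HCl pH 8.0, 80 mM NaCl and 6 mM MgCl2. Reactions ran 10 min at 37 °C and were stopped with formamide gel-loading buffer. Inhibitor was tested at 10 nM–1 mM in tenfold steps, with a no-inhibitor lane.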

[2] = molecular target: Human immunodeficiency virus type 1 reverse transcriptase (Human immunodeficiency virus 1) (UniProt Q72547); experiment: Inhibition of wild type HIV1 recombinant reverse transcriptase p66/p51 heterodimer […] after 10 mins by gel-based radiolabeled primer extension assay
[3] = tested on: Human immunodeficiency virus type 1 reverse transcriptase (Human immunodeficiency virus 1), Q72547 [M184V,K65R,Y115F]; experiment: Inhibition of NRTI-resistant HIV1 recombinant reverse transcriptase p66/p51 M184V/K65R/Y115F mutant at 100 uM after 10 mins by gel-based radiolabeled primer extension assay; how it was run: as §1
[4] = molecular target: Human immunodeficiency virus type 1 reverse transcriptase (Human immunodeficiency virus 1) (UniProt Q72547); experiment: Inhibition of NNRTI-resistant HIV1 recombinant reverse transcriptase p66/p51 heterodimer up to 1 mM after 10 mins by gel-based radiolabeled primer extension assay; how it was run: as §1
[5] = molecular target: Human immunodeficiency virus type 1 reverse transcriptase (Human immunodeficiency virus 1) (UniProt Q72547); experiment: Inhibition of wild type HIV1 recombinant reverse transcriptase p66/p51 heterodimer at 10 nM after 10 mins by gel-based radiolabeled primer extension assay; how it was run: as §1
[6] = tested on: Human immunodeficiency virus type 1 reverse transcriptase (Human immunodeficiency virus 1), Q72547 [M184V,K65R,Y115F]; experiment: Inhibition of NRTI-resistant HIV1 recombinant reverse transcriptase p66/p51 M184V/K65R/Y115F mutant at 10 uM after 10 mins by gel-based radiolabeled primer extension assay; how it was run: as §1
[7] = tested on: Human immunodeficiency virus type 1 reverse transcriptase (Human immunodeficiency virus 1), Q72547 [M184V,K65R,Y115F]; experiment: Inhibition of NRTI-resistant HIV1 recombinant reverse transcriptase p66/p51 M184V/K65R/Y115F mutant at 10 nM after 10 mins by gel-based radiolabeled primer extension assay; how it was run: as §1
[8] = molecular target: Human immunodeficiency virus type 1 reverse transcriptase (Human immunodeficiency virus 1) (UniProt Q72547); experiment: Inhibition of NNRTI-resistant HIV1 recombinant reverse transcriptase p66/p51 heterodimer at 10 nM to 10 uM after 10 mins by gel-based radiolabeled primer extension assay
[9] = molecular target: Human immunodeficiency virus type 1 reverse transcriptase (Human immunodeficiency virus 1) (UniProt Q72547); experiment: Inhibition of NNRTI-resistant HIV1 recombinant reverse transcriptase p66/p51 heterodimer at 100 uM after 10 mins by gel-based radiolabeled primer extension assay; how it was run: as §1

Cc1cn([C@H]2C=C[C@@H](COP(=O)(OP(=O)(O)O)OP(=O)(O)O)O2)c(=O)[nH]c1=O
inhibition [1]: Active
inhibition [2]: Active
inhibition [3]: Active
inhibition [4]: Active

Cc1cn([C@H]2C[C@H](F)[C@@H](COP(=O)(OP(=O)(O)O)OP(=O)(O)O)O2)c(=O)[nH]c1=O
inhibition [1]: Active
inhibition [2]: Active
inhibition [3]: Active
inhibition [4]: Active

Nc1ncnc2c1ncn2[C@@H]1O[C@H](COP(=O)(OP(=O)(O)O)OP(=O)(O)O)[C@@H](O)[C@H]1O
inhibition [5]: Active
inhibition [6]: Active
inhibition [7]: Active
inhibition [8]: inactive
inhibition [9]: Active

Cc1cn([C@H]2C[C@H](N=[N+]=[N-])[C@@H](COP(=O)(OP(=O)(O)O)OP(=O)(O)O)O2)c(=O)[nH]c1=O
inhibition [5]: Active
inhibition [6]: Active
inhibition [7]: Active
inhibition [8]: inactive
inhibition [9]: Active

Reference: ChEMBL document CHEMBL1777700, “Inhibition of multi-drug resistant HIV-1 reverse transcriptase by nucleoside β-triphosphates” (Bioorg Med Chem Lett, 2011)
